In the library only some 2% were active in any assay of this set; here they are far more common.
PvdQ inh: P. aeruginosa PvdQ acylase inhibitors, primary screen, biochemical, fluorescence, plate reader and imaging, single point; AID 488965, 2010; inhibition, % at 10 µM; purified PvdQ acylase; actives 0.063% (n = 340,000); PvdQ acylase [Pseudomonas aeruginosa LESB58]; in the data active means inhibition above about 30%, passing the limit was not always enough
PLCb3 inh: human PLC-beta3 inhibitors, primary screen, biochemical, fluorescence | Purified PLC-beta3, fluorogenic substrate | AID 720704, 2013 | actives 0.18% (n = 370,000) | inhibition, % at 12.2 µM | 1-phosphatidylinositol 4,5-bisphosphate phosphodiesterase beta-3 (Homo sapiens), Q01970; in the data active means inhibition above about 11%
VIM-2 inh: VIM-2 metallo-beta-lactamase inhibitors, primary screen, biochemical, epi-absorbance readout, Pseudomonas aeruginosa enzyme; purified VIM-2, nitrocefin hydrolysis, epi-absorbance fluorescence; actives 0.89% (n = 290,000); AID 1527, 2009; inhibition, % at 5.6 µM;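 active means inhibition above the mean of all tested compounds plus 3 SD, cutoff set per screening run, cut at about 7.5% in these data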;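 further: red hydrolysis product quenches plate fluorescence so inhibitors raise well fluorescence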
IMP-1 inh: IMP-1 metallo-beta-lactamase inhibitors, primary screen, biochemical, epi-absorbance readout, Pseudomonas aeruginosa enzyme. inhibition, % at 5.6 µM. metallo-beta-lactamase IMP-1 (Pseudomonas aeruginosa). AID 1556, 2009. actives 0.45% (n = 290,000). purified IMP-1, nitrocefin hydrolysis, epi-absorbance fluorescence;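 active means inhibition above the mean plus 3 SD of all compounds in the same screening run, cut at about 4.5% in these data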
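System: purified IMP-1; amount: IMP-1 0.2 nM before substrate addition; compound: single dose, 5.6 µM; times: 25 °C, 15 min preincubation, 25 min reaction; signal: Epi-absorbance via hydrolysed-nitrocefin quenching of white-plate fluorescence, 480/530 nm, EDTA stop; benchmarks: DMSO with and without IMP-1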
PLC-gamma1 inh: PLC-gamma1 enzyme inhibitors, primary screen, biochemical, fluorescence, purified enzyme; 1-phosphatidylinositol 4,5-bisphosphate phosphodiesterase gamma-1 (Homo sapiens), P19174; fluorogenic substrate; inhibition, % at 12.2 µM; actives 0.84% (n = 370,000); in the data active means inhibition above about 9.5%
Target sequence (P19174 whole entry, looked up): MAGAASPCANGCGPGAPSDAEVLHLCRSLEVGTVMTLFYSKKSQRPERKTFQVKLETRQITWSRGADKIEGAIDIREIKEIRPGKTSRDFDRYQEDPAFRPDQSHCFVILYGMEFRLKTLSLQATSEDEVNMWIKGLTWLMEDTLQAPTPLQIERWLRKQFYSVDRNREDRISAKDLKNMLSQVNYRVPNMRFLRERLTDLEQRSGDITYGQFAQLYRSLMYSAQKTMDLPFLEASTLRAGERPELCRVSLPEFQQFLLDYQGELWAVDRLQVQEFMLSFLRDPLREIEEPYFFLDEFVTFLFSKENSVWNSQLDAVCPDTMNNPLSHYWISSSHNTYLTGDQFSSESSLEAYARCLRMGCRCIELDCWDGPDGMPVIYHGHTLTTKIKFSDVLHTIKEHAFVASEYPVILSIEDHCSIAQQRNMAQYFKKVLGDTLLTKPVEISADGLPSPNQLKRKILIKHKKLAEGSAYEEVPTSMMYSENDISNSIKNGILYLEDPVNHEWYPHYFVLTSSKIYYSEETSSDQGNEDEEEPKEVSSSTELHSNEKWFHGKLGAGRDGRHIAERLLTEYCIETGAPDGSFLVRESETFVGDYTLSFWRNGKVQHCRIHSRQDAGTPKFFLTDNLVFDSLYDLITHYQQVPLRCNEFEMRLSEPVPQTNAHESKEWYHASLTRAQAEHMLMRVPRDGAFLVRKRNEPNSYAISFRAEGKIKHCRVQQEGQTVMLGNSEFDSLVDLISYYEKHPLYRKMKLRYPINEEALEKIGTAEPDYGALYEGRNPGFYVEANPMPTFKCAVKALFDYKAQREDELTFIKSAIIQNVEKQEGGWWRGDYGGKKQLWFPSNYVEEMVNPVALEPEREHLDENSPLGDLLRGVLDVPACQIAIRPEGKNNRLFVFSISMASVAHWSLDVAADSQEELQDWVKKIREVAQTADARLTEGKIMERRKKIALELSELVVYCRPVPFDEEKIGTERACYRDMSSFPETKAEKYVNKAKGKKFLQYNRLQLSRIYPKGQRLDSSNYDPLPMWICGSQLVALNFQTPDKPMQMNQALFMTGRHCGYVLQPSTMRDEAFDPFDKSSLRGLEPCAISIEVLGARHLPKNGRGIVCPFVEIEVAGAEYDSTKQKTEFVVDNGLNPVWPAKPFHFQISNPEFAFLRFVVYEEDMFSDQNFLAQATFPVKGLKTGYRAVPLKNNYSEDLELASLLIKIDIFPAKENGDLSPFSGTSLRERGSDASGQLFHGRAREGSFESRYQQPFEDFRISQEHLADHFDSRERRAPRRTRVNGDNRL
Each line names hits and unclear results; the compound was inactive in the other large screens.

COc1ccc(NC(=S)N(Cc2ccc(C(=O)O)cc2)Cc2ccc(OC)c(OC)c2)cc1	none
COCCCn1c(C(=O)N2CCOCC2)cc2c(=O)n3ccccc3nc21	IMP-1 inh 42
O=[N+]([O-])c1cccc(C(=Nc2cccc(Cl)c2)NO)c1	none
c1ccc2c(Nc3ccc4c(c3)OCCO4)c3c(nc2c1)CCC3	VIM-2 inh 8.2
COc1ccc(S[C@]2(C(=O)N(C)C)CC(=O)N(c3ccc(C#N)cc3)[C@@H]2c2ccc(OC)cc2)cc1	none (no result: PvdQ inh, VIM-2 inh, IMP-1 inh)
c1ccc(CNC2CCC23CCC(c2ccccc2)CC3)cc1 (centres undefined)	none (no result: PvdQ inh, VIM-2 inh, IMP-1 inh)
CC1CCCN(CCCNC(=O)C2CC(=O)N(c3ccc(F)c(Cl)c3)C2)C1 (centres undefined)	IMP-1 inh 5.8
CC(=O)Oc1ccc([N+](=O)[O-])cc1N1C(=O)c2ccccc2C1=O	PLCb3 inh 12, PLC-gamma1 inh 12
O=C(NN1C(=O)C2C(c3ccccc3)C=CC(c3ccccc3)C2C1=O)c1cccc(Br)c1 (centres undefined)	IMP-1 inh 21
COc1ccc(C(=O)Nc2ccccc2-c2ccccc2)cc1Cl	IMP-1 inh 5.2
Fc1cccc(NCCc2c[nH]c3ccccc23)n1	none
O=C(O[C@@H]1OC2COC(=O)c3cc(O)c(O)c(O)c3-c3c(cc(O)c(O)c3O)C(=O)O[C@@H]([C@H]1O)[C@@H]2O)c1cc(O)c(O)c(O)c1	IMP-1 inh 8.8 (no result: PLCb3 inh, PLC-gamma1 inh)
CN(CCCOC(=O)c1cc2ccccc2o1)C1CN(Cc2cn(Cc3ccc([N+](=O)[O-])cc3)nn2)S(=O)(=O)C1 (centres undefined)	none (no result: PvdQ inh, VIM-2 inh, IMP-1 inh)
O=C(NC1CCCCN(Cc2cccc(F)c2)C1=O)c1cccc(C(F)(F)F)c1 (centres undefined)	none (no result: PvdQ inh, VIM-2 inh, IMP-1 inh)
COc1cc(O)c(C(CC(=O)N2CCC(C)CC2)c2ccc3c(c2)OCO3)c(OC)c1 (centres undefined)	none (no result: PvdQ inh, VIM-2 inh, IMP-1 inh)
CNc1ccc(/C=C(\CCC(=O)O)c2nc3ccccc3s2)cc1[N+](=O)[O-]	VIM-2 inh 11
COC(=O)CCCC(=O)N1CCC(CCC(=O)NCc2ccc(F)cc2)CC1	none
COc1ccc(N/N=C(\C#N)C(=N)N2CCCCC2)cc1	none
O=C(CS(=O)CC(=O)Nc1cccc2c1CCCC2)Nc1ccc(F)cc1 (centres undefined)	PLC-gamma1 inh 15
COc1ccc(OC)c(-c2cc(C(=O)NCCCn3ccnc3)no2)c1	VIM-2 inh 8.4
CCOc1ccc(OCC)c(NC(=O)C2CCN(S(=O)(=O)c3cccc4nonc34)CC2)c1	none
C[C@@H](/C=C/C(=O)OC(C)(C)C)Sc1ccc(C(C)(C)C)cc1	none (no result: PvdQ inh, VIM-2 inh, IMP-1 inh)
COCC(=O)OC1CCn2c1nc1c2C(=O)C(C)=C(NC(C)=O)C1=O (centres undefined)	PLC-gamma1 inh 14 (no result: VIM-2 inh, IMP-1 inh)
c1cnc2ccc(-c3ccc4ncccc4c3)cc2c1	PvdQ inh 47
Cc1ccc2[nH]c(C(=O)O)c(-c3ccccc3)c2c1	VIM-2 inh 9.9
COc1ccc(-c2nc3scc(-c4ccc(OC)c(OC)c4)c3c(=O)o2)cc1	IMP-1 inh 5.0 (no result: PLCb3 inh, PLC-gamma1 inh)
O=C(c1cc2c(=O)n3ccccc3nc2s1)N1CCN(Cc2ccccc2)CC1	VIM-2 inh 8.2
C[C@@H]1CNC(=O)c2c(C(=O)N3CCN(c4ccccc4)CC3)ncn21	none (no result: PvdQ inh, VIM-2 inh, IMP-1 inh)
COc1ccc(-c2csc(Nc3cccnc3)n2)cc1OC	VIM-2 inh 12
OCCN1CCN(c2ncnc3c2sc2nc(N4CCOCC4)c4c(c23)CCC4)CC1	VIM-2 inh 9.9
CCOC(=O)C1=C(C(=O)OCC)C2N(Cc3ccc(Br)cc3)c3ccccc3[C@@]23C[C@@H](C(=O)OC)N(S(=O)(=O)c2ccc(Br)cc2)C3=N1 (some centres undefined)	none (no result: PvdQ inh, VIM-2 inh, IMP-1 inh)
COC(=O)[C@]12C[C@H](CC(=O)N3CCC(c4ccccc4)CC3)C(=O)N(Cc3cccc4ccccc34)C1=C[C@H](COCc1ccccc1)O[C@@H]2C	none (no result: PvdQ inh, VIM-2 inh, IMP-1 inh)
Cc1cc(-c2n[nH]c(=S)n2Cc2ccccc2)cs1	VIM-2 inh 7.9
CCCCN1CCS(=O)(=O)N(Cc2cn(Cc3ccc(C)cc3)nn2)C(C(=O)OC)C1 (centres undefined)	none (no result: PvdQ inh, VIM-2 inh, IMP-1 inh)
COc1ccc2c(Cl)c(C(=O)NN3CCN(C)CC3)sc2c1	VIM-2 inh 8.5
Cc1ccc(S(=O)(=O)NCC2CN(S(=O)(=O)c3ccc(C)cc3)c3ccccc3C(=O)N2c2ccc(F)cc2)cc1 (centres undefined)	none (no result: PvdQ inh, VIM-2 inh, IMP-1 inh)
O=C(CSc1ccc(-c2cccc([N+](=O)[O-])c2)nn1)N1CCCC1	none
Cc1noc(C)c1CN1C(=O)c2ccccc2C1=O	IMP-1 inh 4.8
COC(=O)C1=C(C)N(Cc2ccccc2C(F)(F)F)C(=NCc2ccc3c(c2)OCO3)NC1c1ccccc1C(F)(F)F (centres undefined)	PLCb3 inh 11 (no result: PvdQ inh, VIM-2 inh, IMP-1 inh)
COc1ccc(C2NCCc3c2[nH]c2ccccc32)cc1COc1ccc(F)cc1 (centres undefined)	PvdQ inh 39
Cc1cc(C)n2nc(C(=O)Nc3ccc4c(c3)OCO4)cc2n1	IMP-1 inh 4.7
COC(=O)C(C(=O)OC)[C@@H]1C=C[C@H](C[N+](=O)[O-])N(C(C)=O)C1	PLC-gamma1 inh 12 (no result: VIM-2 inh, IMP-1 inh)
CCCCNC(=O)OCC(CC)NC(=O)OCC(C)C (centres undefined)	IMP-1 inh 8.7
CC1CCCN(C2=C(NS(=O)(=O)c3ccc(Br)cc3)C(=O)c3ccccc3C2=O)C1 (centres undefined)	VIM-2 inh 11
C=CCn1c(SCC(=O)N(C)C)nc2sc3c(c2c1=O)CCC3	VIM-2 inh 8.4
COC1=C(Nc2ccccc2)C(=O)c2ccccc2C1=O	VIM-2 inh 10
CC(C)OC(=O)c1ccc(NC(=O)C2C3CC4OC(=O)C2C4C3)cc1 (centres undefined)	none
CCN1CCN(c2ccc(NC(=O)c3ccc4c(c3)[nH]c(=O)n4Cc3ccc(OC)cc3)cc2)CC1	VIM-2 inh 11
Cc1ccc(C(=O)NC(NC(=O)c2ccc(C)cc2)C(Cl)Cl)cc1	none
O=C(CSc1nnc(NC(=O)Cc2ccccc2)s1)NCc1ccco1	none
CC1(C)Cc2c(C#N)c(N)sc(=S)c2CS1	IMP-1 inh 6.4
CCOC(=O)CSc1nnc2c3ccccc3n(CC)c2n1	VIM-2 inh 7.9
O=C(c1cccc(F)c1)N1CCCC(c2nc(-c3cccs3)no2)C1 (centres undefined)	none (no result: PvdQ inh, VIM-2 inh, IMP-1 inh)
O=C(CCCn1c(=S)[nH]c2cc3c(cc2c1=O)OCO3)NCc1ccccc1Cl	IMP-1 inh 14
CC(C)NC(=O)N[C@H]1C[C@@H]2O[C@H](CO)CC[C@@H]2O[C@@H]1CCc1ccc(-c2ccc(F)cc2)cc1	none (no result: PvdQ inh, VIM-2 inh, IMP-1 inh)
c1ccc(-c2cc(-c3nnc4sc(Cc5cccs5)nn34)[nH]n2)cc1	none (no result: PvdQ inh, VIM-2 inh, IMP-1 inh)
O=C(OCc1cn(Cc2cccc(Cl)c2)nn1)N1CCOCC1	none (no result: PvdQ inh, VIM-2 inh, IMP-1 inh)
Clc1cccc(Cl)c1CSc1nnc([C@@H]2CCCN2)o1	IMP-1 inh 5.0

Screens as filed in PubChem.
